Experimental data taken from ChEMBL document CHEMBL2029303, “Syntheses and biological studies of novel spiropiperazinyl oxazolidinone antibacterial agents using a spirocyclic diene derived acylnitroso Diels-Alder reaction” (Bioorg Med Chem, 2012).
≈ marks a conversion by molar mass, not a printed value. Calls of active or inactive are those of the source. The rule behind the calls is not given here.

What was measured:
[1] = system: Mycobacterium tuberculosis; assay: Antimycobacterial activity against Mycobacterium tuberculosis H37Rv grown in glycerol-alanine-salts media; type: functional
[2] = system: Enterococcus faecalis; assay: Antibacterial activity against vancomycin-resistant Enterococcus faecalis 1528 at 50 uL of 2 mM solution of compound in 1:9 DMSO/MeOH after 24 hrs by agar diffusion method; type: functional
Method in brief: (§1)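 Agar diffusion screen; read-out is the diameter of the inhibition zone, in mm.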

[3] = system: Pseudomonas aeruginosa; assay: Antibacterial activity against Pseudomonas aeruginosa K799/61 at 50 uL of 2 mM solution of compound in 1:9 DMSO/MeOH after 24 hrs by agar diffusion method; type: functional
Method in brief: (§2)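 Agar diffusion assay against representative Gram-positive and Gram-negative bacteria and Mycobacterium vaccae; the read-out is the diameter of the inhibition zone around the applied compound, measured in mm.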

[4] = system: Mycolicibacterium vaccae; assay: Antimycobacterial activity against Mycobacterium vaccae IMET 10670 assessed as partial clear inhibition zone at 50 uL of 2 mM solution of compound in 1:9 DMSO/MeOH after 24 hrs by agar diffusion method; type: functional; method in brief: as §2
[5] = system: Bacillus subtilis; assay: Antibacterial activity against Bacillus subtilis ATCC 6633 assessed as clear inhibition zone at 50 uL of 2 mM solution of compound in 1:9 DMSO/MeOH after 24 hrs by agar diffusion method; type: functional; method in brief: as §2
[6] = system: Staphylococcus aureus; assay: Antibacterial activity against methicillin-resistant Staphylococcus aureus 134/93 assessed as clear inhibition zone at 50 uL of 2 mM solution of compound in 1:9 DMSO/MeOH after 24 hrs by agar diffusion method; type: functional; method in brief: as §1
[7] = system: Mycobacterium tuberculosis; assay: Antimycobacterial activity against Mycobacterium tuberculosis H37Rv grown in iron-deficient glycerol-alanine-salts media; type: functional
[8] = system: Escherichia coli; assay: Antibacterial activity against Escherichia coli SG 458 at 50 uL of 2 mM solution of compound in 1:9 DMSO/MeOH after 24 hrs by agar diffusion method; type: functional; method in brief: as §2
[9] = system: Staphylococcus aureus; assay: Antibacterial activity against Staphylococcus aureus SG 511 assessed as partial clear inhibition zone at 50 uL of 2 mM solution of compound in 1:9 DMSO/MeOH after 24 hrs by agar diffusion method; type: functional; method in brief: as §2
[10] = system: Bacillus subtilis; assay: Antibacterial activity against Bacillus subtilis ATCC 6633 at 50 uL of 2 mM solution of compound in 1:9 DMSO/MeOH after 24 hrs by agar diffusion method; type: functional; method in brief: as §2
[11] = system: Enterococcus faecalis; assay: Antibacterial activity against vancomycin-resistant Enterococcus faecalis 1528 assessed as partial clear inhibition zone at 50 uL of 2 mM solution of compound in 1:9 DMSO/MeOH after 24 hrs by agar diffusion method; type: functional; method in brief: as §1
[12] = system: Staphylococcus aureus; assay: Antibacterial activity against methicillin-resistant Staphylococcus aureus 134/93 at 50 uL of 2 mM solution of compound in 1:9 DMSO/MeOH after 24 hrs by agar diffusion method; type: functional; method in brief: as §1
[13] = system: Pseudomonas aeruginosa; assay: Antibacterial activity against Pseudomonas aeruginosa SG 137 at 50 uL of 2 mM solution of compound in 1:9 DMSO/MeOH after 24 hrs by agar diffusion method; type: functional; method in brief: as §2
[14] = system: Staphylococcus aureus; assay: Antibacterial activity against Staphylococcus aureus SG 511 at 50 uL of 2 mM solution of compound in 1:9 DMSO/MeOH after 24 hrs by agar diffusion method; type: functional; method in brief: as §2
[15] = Cytotoxicity against human HepG2 cells; type: cell-based
[16] = system: Staphylococcus aureus; assay: Ratio of MIC methicillin-resistant Staphylococcus aureus ATCC 700699 in presence of 50% mouse serum to MIC for […]; type: functional
Method in brief: (§3)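 MIC assay run with 50% mouse or human serum added to gauge protein-binding effect. Fold shift is calculated as the MIC with serum over the MIC without serum.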

[17] = system: Staphylococcus aureus; assay: Antibacterial activity against methicillin-resistant Staphylococcus aureus ATCC 700699 in presence of 50% mouse serum; type: functional; method in brief: as §3
[18] = system: Staphylococcus aureus; assay: Antibacterial activity against methicillin-resistant Staphylococcus aureus ATCC 700699 in presence of 50% human serum; type: functional; method in brief: as §3
[19] = system: Staphylococcus aureus; assay: Antibacterial activity against methicillin-sensitive Staphylococcus aureus ATCC 29213; type: functional
[20] = system: Staphylococcus aureus; assay: Antibacterial activity against methicillin-resistant Staphylococcus aureus ATCC 700699; type: functional
[21] = system: Staphylococcus aureus; assay: Ratio of MIC methicillin-resistant Staphylococcus aureus ATCC 700699 in presence of 50% human serum to MIC for […]; type: functional; method in brief: as §3
[22] = system: Mycolicibacterium vaccae; assay: Antimycobacterial activity against Mycobacterium vaccae IMET 10670 at 50 uL of 2 mM solution of compound in 1:9 DMSO/MeOH after 24 hrs by agar diffusion method; type: functional; method in brief: as §2
[23] = system: Bacillus subtilis; assay: Antibacterial activity against Bacillus subtilis ATCC 6633 assessed as partial clear inhibition zone at 50 uL of 2 mM solution of compound in 1:9 DMSO/MeOH after 24 hrs by agar diffusion method; type: functional; method in brief: as §2
[24] = system: Staphylococcus aureus; assay: Antibacterial activity against Staphylococcus aureus SG 511 assessed as clear inhibition zone at 50 uL of 2 mM solution of compound in 1:9 DMSO/MeOH after 24 hrs by agar diffusion method; type: functional; method in brief: as §2
[25] = system: Pseudomonas aeruginosa; assay: Antibacterial activity against Pseudomonas aeruginosa K799/61 assessed as clear inhibition zone at 50 uL of 2 mM solution of compound in 1:9 DMSO/MeOH after 24 hrs by agar diffusion method; type: functional, organism-based; method in brief: as §2
[26] = system: Mycolicibacterium vaccae; assay: Antimycobacterial activity against Mycobacterium vaccae IMET 10670 assessed as unclear inhibition zone at 50 uL of 2 mM solution of compound in 1:9 DMSO/MeOH after 24 hrs by agar diffusion method; type: functional; method in brief: as §2
[27] = system: Enterococcus faecalis; assay: Antibacterial activity against vancomycin-resistant Enterococcus faecalis 1528 assessed as unclear inhibition zone at 50 uL of 2 mM solution of compound in 1:9 DMSO/MeOH after 24 hrs by agar diffusion method; type: functional; method in brief: as §1

| SMILES | MIC [1] | diameter of the inhibition zone (DIZ) [2] | diameter of the inhibition zone (DIZ) [3] | diameter of the inhibition zone (DIZ) [4] | diameter of the inhibition zone (DIZ) [5] | MIC [7] | diameter of the inhibition zone (DIZ) [8] | diameter of the inhibition zone (DIZ) [10] | diameter of the inhibition zone (DIZ) [12] | diameter of the inhibition zone (DIZ) [13] | diameter of the inhibition zone (DIZ) [14] | other results |
| --- | --- | --- | --- | --- | --- | --- | --- | --- | --- | --- | --- | --- |
| CC(=O)NC[C@H]1CN(c2ccc(N3CCC4(CC3)C(O)CCC4NC(=O)OC(C)(C)C)c(F)c2)C(=O)O1 (stereo partly drawn) | > 128 µM | 15 mm | 0 mm | 13 mm | 19 mm | > 128 µM | 0 mm | 14 mm | 14 mm | 0 mm |  | diameter of the inhibition zone (DIZ) [6]: 18 mm; diameter of the inhibition zone (DIZ) [9]: 16 mm; diameter of the inhibition zone (DIZ) [11]: 18 mm |
| CC(=O)NC[C@H]1CN(c2ccc(N3CCC4(CC3)C3CCC4N(C(=O)OC(C)(C)C)O3)c(F)c2)C(=O)O1 (stereo partly drawn) | 24.4 µM | 23 mm | 0 mm | 37 mm | 27 mm | 22 µM | 0 mm | 25 mm | 25 mm | 0 mm | 18 mm | CC50 [15]: > 100 µM; Ratio [16]: 2; MIC [17]: 32 µg/mL; MIC [18]: 62 µg/mL; MIC [19]: 64 µg/mL (≈ 123 µM); diameter of the inhibition zone (DIZ) [9]: 22 mm; MIC [20]: 16 µg/mL (≈ 30.9 µM); Ratio [21]: 4; diameter of the inhibition zone (DIZ) [22]: 24 mm |
| CC(C)(C)OC(=O)N1OC2CCC1C21CCN(c2ccc(N3C[C@H](CO)OC3=O)cc2F)CC1 (stereo partly drawn) | 97 µM | 22 mm | 0 mm | 30 mm | 28 mm | > 128 µM | 0 mm | 23.5 mm | 24 mm | 0 mm | 22 mm | CC50 [15]: > 100 µM; Ratio [16]: >2; MIC [17]: > 64 µg/mL; diameter of the inhibition zone (DIZ) [23]: 30 mm; MIC [18]: > 34 µg/mL; MIC [19]: > 64 µg/mL; MIC [20]: 32 µg/mL (≈ 67 µM); Ratio [21]: >2 |
| CC(C)(C)OC(=O)N1OC2CCC1C21CCN(c2ccc([N+](=O)[O-])cc2F)CC1 (stereo not drawn) | > 128 µM |  |  |  |  | > 128 µM |  |  |  |  |  |  |
| CCCC(=O)OC[C@H]1CN(c2ccc(N3CCC4(CC3)C3CCC4N(C(=O)OC(C)(C)C)O3)c(F)c2)C(=O)O1 (stereo partly drawn) | 19.2 µM |  |  |  |  | 29.2 µM |  |  |  |  |  |  |
| CC(C)(C)OC(=O)N1OC2CCC1C21CCN(c2ccc(N3C[C@H](COS(C)(=O)=O)OC3=O)cc2F)CC1 (stereo partly drawn) | 118 µM |  |  |  |  | 67.4 µM |  |  |  |  |  |  |
| CC(C)(C)OC(=O)N1OC2CCC1C21CCN(c2ccc(NC(=O)OCc3ccccc3)cc2F)CC1 (stereo not drawn) | > 128 µM |  |  |  |  | > 128 µM |  |  |  |  |  |  |
| CC(C)(C)OC(=O)N1OC2CCC1C21CCN(c2ccc(N)cc2F)CC1 (stereo not drawn) | > 128 µM |  |  |  |  | > 128 µM |  |  |  |  |  |  |
| CC(C)(C)OC(=O)N1OC2CCC1C21CCN(c2ccc(N3C[C@H](CN)OC3=O)cc2F)CC1 (stereo partly drawn) |  |  |  |  |  |  | 10 mm | 12 mm |  | 0 mm | 10 mm | diameter of the inhibition zone (DIZ) [24]: 13 mm; diameter of the inhibition zone (DIZ) [6]: 14 mm; diameter of the inhibition zone (DIZ) [25]: Active; diameter of the inhibition zone (DIZ) [26]: 25 mm; diameter of the inhibition zone (DIZ) [27]: 14 mm; diameter of the inhibition zone (DIZ) [22]: 18 mm |
| CC(=O)NC[C@H]1CN(c2ccc(N3CCOCC3)c(F)c2)C(=O)O1 [LINEZOLID] |  |  |  |  |  | 0.4 µM |  |  |  |  |  |  |
